From ChEMBL document CHEMBL3286331, “Design, synthesis and evaluation of novel quinazoline-2,4-dione derivatives as chitin synthase inhibitors and antifungal agents” (Bioorg Med Chem, 2014)
≈ marks a conversion by molar mass, not a printed value.

Columns and labels:
[1] = test system: Candida albicans; experiment: Antifungal activity against Candida albicans ATCC 76615 after 48 hrs by disc diffusion method; format: functional; conditions: ATCC 76615, 48 h
Summary of the method: (§1)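 Disc diffusion on modified Sabouraud-chloramphenicol agar (1% peptone, 2% glucose, […]), compounds as sterile-water stocks; fluconazole and polyoxin B positive controls; MIC (mg/L) recorded after 48 h at 37 °C.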

[2] = test system: Bacillus; experiment: Antibacterial activity against Bacillus proteus after overnight incubation by disc diffusion method; format: functional
Summary of the method: (§2)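 Agar disc diffusion on beef extract–peptone medium (1% peptone, 0.3% beef extract, 0.5% NaCl, […]), compounds dissolved in sterile water; streptomycin sulfate positive control; plates incubated overnight at 37 °C, then MIC recorded (mg/L).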

[3] = test system: Staphylococcus aureus; experiment: Antibacterial activity against Staphylococcus aureus ATCC 25923 after overnight incubation by disc diffusion method; format: functional; summary of the method: as §2
[4] = test system: Staphylococcus aureus; experiment: Antibacterial activity against methicillin-resistant Staphylococcus aureus N315 after overnight incubation by disc diffusion method; format: functional
Summary of the method: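 Disc diffusion on beef extract-peptone agar (1% peptone, 0.3% beef extract, 0.5% NaCl, […]); compounds dissolved in sterile water; streptomycin sulfate positive control; plates incubated overnight at 37 °C, then MIC (mg/L) recorded.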

[5] = test system: Bacillus spizizenii; experiment: Antibacterial activity against Bacillus subtilis ATCC 6633 after overnight incubation by disc diffusion method; format: functional; summary of the method: as §2
[6] = test system: Pseudomonas aeruginosa; experiment: Antibacterial activity against Pseudomonas aeruginosa CR56 after overnight incubation by disc diffusion method; format: functional; summary of the method: as §2
[7] = test system: Escherichia coli; experiment: Antibacterial activity against Escherichia coli JM 109 after overnight incubation by disc diffusion method; format: functional; summary of the method: as §2
[8] = Inhibition of Saccharomyces cerevisiae CGMCC 2.145 chitin synthase assessed as UDP-GlcNAc conversion to chitin after 45 mins by ELISA
Summary of the method: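 Enzyme prepared from S. cerevisiae cells sonicated at 4 °C in 50 mM Tris–HCl pH 7.0 with protease inhibitors and PMSF; 55,000 g membrane pellet used. Wells hold UDP-GlcNAc plus 320 mM GlcNAc, compound in Tris buffer (final DMSO below 3%), 45 min at 37 °C. Chitin detected with HRP–wheat germ agglutinin, TMB read at 450 nm against a chitin standard curve; IC50 derived.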

[9] = test system: Cryptococcus neoformans; experiment: Antifungal activity against Cryptococcus neoformans after 48 hrs by disc diffusion method; format: functional; summary of the method: as §1
[10] = test system: Aspergillus flavus; experiment: Antifungal activity against Aspergillus flavus after 48 hrs by disc diffusion method; format: functional; summary of the method: as §1
[11] = test system: Aspergillus flavus; experiment: Ratio of polyoxin B MIC to compound MIC for Aspergillus flavus; format: functional
[12] = test system: Aspergillus flavus; experiment: Ratio of fluconazole MIC to compound MIC for Aspergillus flavus; format: functional

SMILES	MIC [1] [µg/mL]	MIC [2] [µg/mL]	MIC [3] [µg/mL]	MIC [4] [µg/mL]	MIC [5] [µg/mL]	MIC [6] [µg/mL]	MIC [7] [µg/mL]	IC50 [8] [µM]	MIC [9] [µg/mL]	MIC [10] [µg/mL]	Ratio [11]	Ratio [12]
CN(CC(=O)NCc1ccccc1)CC(O)Cn1c(=O)c2ccccc2n(C)c1=O.Cl (centres undefined)	32	≥ 512	≥ 512	≥ 512	≥ 512	≥ 512	≥ 512	130	64	32		
CN(CC(=O)Nc1ccccc1Cl)CC(O)Cn1c(=O)c2ccccc2n(C)c1=O.Cl (centres undefined)	64	≥ 512	≥ 512	≥ 512	≥ 512	≥ 512	≥ 512	260	2	32		
Cc1ccc(NC(=O)CN(C)CC(O)Cn2c(=O)c3ccccc3n(C)c2=O)cc1.Cl (centres undefined)	32	≥ 512	≥ 512	≥ 512	≥ 512	≥ 512	≥ 512	80	2	32		
CCCN(CCC)C(=O)CN(C)CC(O)Cn1c(=O)c2ccccc2n(C)c1=O.Cl (centres undefined)	> 512	≥ 512	≥ 512	≥ 512	≥ 512	≥ 512	≥ 512	390	16	32		
CN(CC(=O)NC(C)(C)C)CC(O)Cn1c(=O)c2ccccc2n(C)c1=O.Cl (centres undefined)	> 512	≥ 512	≥ 512	≥ 512	≥ 512	≥ 512	≥ 512	140	128	64		
CN(CC(=O)Nc1ccc(Cl)cc1)CC(O)Cn1c(=O)c2ccccc2n(C)c1=O.Cl (centres undefined)	16	≥ 512	≥ 512	≥ 512	≥ 512	≥ 512	≥ 512	160	2	128		
CN(CC(=O)Nc1ccc(C(F)(F)F)cc1)CC(O)Cn1c(=O)c2ccccc2n(C)c1=O.Cl (centres undefined)	32	≥ 512	≥ 512	≥ 512	≥ 512	≥ 512	≥ 512	110	32	8		
CN(CC(=O)N(C)c1ccccc1)CC(O)Cn1c(=O)c2ccccc2n(C)c1=O.Cl (centres undefined)	64	≥ 512	≥ 512	≥ 512	≥ 512	≥ 512	≥ 512	320	8	256		
NC(=O)OC[C@H](O)[C@@H](O)[C@H](N)C(=O)N[C@H](C(=O)O)[C@H]1O[C@@H](n2cc(CO)c(=O)[nH]c2=O)[C@H](O)[C@@H]1O [POLYOXIN B]	16 (≈ 31.5 µM)							180	4 (≈ 7.88 µM)	32 (≈ 63.1 µM)		
COc1ccc(NC(=O)CN(C)CC(O)Cn2c(=O)c3ccccc3n(C)c2=O)cc1.Cl (centres undefined)	16	≥ 512	≥ 512	≥ 512	≥ 512	≥ 512	≥ 512	180	128	16		
CN(CC(=O)N1CCCCC1)CC(O)Cn1c(=O)c2ccccc2n(C)c1=O.Cl (centres undefined)	32	≥ 512	≥ 512	≥ 512	≥ 512	≥ 512	≥ 512	> 750	512			
COC(=O)c1ccccc1NC(=O)CN(C)CC(O)Cn1c(=O)c2ccccc2n(C)c1=O.Cl (centres undefined)	32	≥ 512	≥ 512	≥ 512	≥ 512	≥ 512	≥ 512	170	2	4	8	16
CN(CC(=O)Nc1ccccc1)CC(O)Cn1c(=O)c2ccccc2n(C)c1=O.Cl (centres undefined)	32	≥ 512	≥ 512	≥ 512	≥ 512	≥ 512	≥ 512	> 750	64	> 512		
OC(Cn1cncn1)(Cn1cncn1)c1ccc(F)cc1F [FLUCONAZOLE]	32 (≈ 104 µM)								2 (≈ 6.53 µM)	64 (≈ 209 µM)		
CN(CC(=O)Nc1ccc([N+](=O)[O-])cc1)CC(O)Cn1c(=O)c2ccccc2n(C)c1=O.Cl (centres undefined)	> 512	≥ 512	≥ 512	≥ 512	≥ 512	≥ 512	≥ 512	> 750	64	64		
CN(CC(=O)Nc1ccccc1[N+](=O)[O-])CC(O)Cn1c(=O)c2ccccc2n(C)c1=O.Cl (centres undefined)	> 512	≥ 512	≥ 512	≥ 512	≥ 512	≥ 512	≥ 512	210	32	64		
CN(CC(=O)NCc1ccc(Cl)cc1)CC(O)Cn1c(=O)c2ccccc2n(C)c1=O.Cl (centres undefined)	32	≥ 512	≥ 512	≥ 512	≥ 512	≥ 512	≥ 512	> 750	64	64		
CN[C@@H]1[C@H](O[C@H]2[C@H](O[C@H]3[C@H](O)[C@@H](O)[C@H](N=C(N)N)[C@@H](O)[C@@H]3N=C(N)N)O[C@@H](C)[C@]2(O)C=O)O[C@@H](CO)[C@H](O)[C@H]1O.CN[C@@H]1[C@H](O[C@H]2[C@H](O[C@H]3[C@H](O)[C@@H](O)[C@H](N=C(N)N)[C@@H](O)[C@@H]3N=C(N)N)O[C@@H](C)[C@]2(O)C=O)O[C@@H](CO)[C@H](O)[C@H]1O.O=S(=O)(O)O.O=S(=O)(O)O.O=S(=O)(O)O [STREPTOMYCIN SULFATE]		64	64	64	64	64	64					
CCN(CC)C(=O)CN(C)CC(O)Cn1c(=O)c2ccccc2n(C)c1=O.Cl (centres undefined)	64	≥ 512	≥ 512	≥ 512	≥ 512	≥ 512	≥ 512	340	16	8		
